Only some compounds are listed: those with a hit (about 5.8% of all), similar ones and a draw of the others.
KDM4C inh: KDM4C (human) demethylase inhibition; Q9H3R0; GST-KDM4C 2-372, H3K9me3 peptide, LANCE TR-FRET; inhibition, % at 12.5 µM; 96,000 tested, 0.15% active; AID 720574;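 active means mean replicate inhibition above about 25%, with at least 55% of replicates also reaching it, limit read from the data, passing the limit was not always enough; inconclusive means only one of those two conditions met; inactive means neither condition met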
Target sequence (Q9H3R0 2-372 limits assumed): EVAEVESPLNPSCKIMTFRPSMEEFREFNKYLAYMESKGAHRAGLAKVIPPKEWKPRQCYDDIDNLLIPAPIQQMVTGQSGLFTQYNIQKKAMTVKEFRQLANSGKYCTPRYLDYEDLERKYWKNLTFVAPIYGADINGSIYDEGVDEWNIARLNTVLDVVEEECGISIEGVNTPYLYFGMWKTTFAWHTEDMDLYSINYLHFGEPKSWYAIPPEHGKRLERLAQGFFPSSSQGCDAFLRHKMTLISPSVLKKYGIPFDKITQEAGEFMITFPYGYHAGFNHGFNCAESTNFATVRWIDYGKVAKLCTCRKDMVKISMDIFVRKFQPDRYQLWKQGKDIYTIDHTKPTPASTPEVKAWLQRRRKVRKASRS
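System – N-terminal GST-fused human GASC-1 (KDM4C) fragment, residues 2-372 · Input – enzyme final amount 10 nM · Technique – LANCE TR-FRET, Eu antibody, ULight-streptavidin, EDTA, ex 340 nm, em 618/671 nm · Medium – HEPES buffer, pH 7.5, plus ascorbate · Incubation – enzyme reaction 30 min, then detection 60 min, both room temperature · Reagent – H3K9me3 peptide with Fe(II)/2OG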
IDH1 R132H inh: IDH1 R132H (human) inhibition; IDH1 R132H reductase, diaphorase/resazurin fluorescence, 60 min; O75874; 70,000 tested, 0.18% active; inhibition, % at 10 µM; in the data active means inhibition above about 34%; inconclusive means no clear call, values can overlap the other calls; inactive means below about 11%;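 further: 0% = DMSO and 100% = no enzyme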
Target sequence (O75874 whole entry R132H): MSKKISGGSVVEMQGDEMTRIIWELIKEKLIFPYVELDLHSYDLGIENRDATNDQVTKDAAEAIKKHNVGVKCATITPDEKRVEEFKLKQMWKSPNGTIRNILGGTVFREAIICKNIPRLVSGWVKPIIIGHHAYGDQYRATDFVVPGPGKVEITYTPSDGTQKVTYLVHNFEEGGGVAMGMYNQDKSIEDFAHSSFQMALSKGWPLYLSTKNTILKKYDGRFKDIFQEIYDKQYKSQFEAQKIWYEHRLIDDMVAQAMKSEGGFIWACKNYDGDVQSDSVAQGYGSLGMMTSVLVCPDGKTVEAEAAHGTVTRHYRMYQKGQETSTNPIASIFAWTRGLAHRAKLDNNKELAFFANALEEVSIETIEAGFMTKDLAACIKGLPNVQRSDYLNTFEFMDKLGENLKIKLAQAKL
T cruzi growth-1: T. cruzi proliferation inhibition; T. cruzi beta-gal in NIH3T3, GalScreen luminescence, 90 h; inhibition, % at 8.34 µM; 77,000 tested, 5.9% active;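 active means mean inhibition above about 93%, with at least 55% of replicates each passing it, limit read from the data, passing the limit was not always enough; inconclusive means only one of those two conditions holds; inactive means neither condition holds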
Pf Dd2 inh: inhibitors of Plasmodium falciparum Dd2 growth; 94,000 tested, 2.3% active; P. falciparum Dd2 growth, SYBR Green, 72 h; active compounds read low; AID 1159554; activity change, % at 10 µM; in the data active means activity change below about -80%; inconclusive means no clear call, values can overlap the other calls
T cruzi growth-2: blocks T. cruzi growth in NIH3T3 host cells; inhibition, % at 8.35 µM; T. cruzi beta-gal in NIH3T3, GalScreen luminescence, 90 h; shares compounds with T cruzi growth-1; AID 651739; 5,600 tested, 72% active;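 active means mean replicate inhibition above about 95% and at least 55% of replicates individually reaching it, limit read from the data; inconclusive means only one of the two criteria is met; inactive means neither criterion is met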
T cruzi growth-3: blocks T. cruzi growth in NIH3T3 host cells; shares compounds with T cruzi growth-1; T. cruzi beta-gal in NIH3T3, GalScreen luminescence, 90 h; inhibition, % at 2.09 µM; 5,600 tested, 21% active;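 active means mean inhibition above about 95%, with at least 55% of replicates also reaching it, limit read from the data; inconclusive means meets just one of the two conditions; inactive means meets neither condition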;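 further: plate controls were neutral control median for no effect and positive control median for full effect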
3T3 cytotox: cytotoxicity in mouse NIH/3T3 fibroblasts; NIH/3T3 viability, CellTiter-Glo ATP luminescence, 90 h; shares compounds with T cruzi growth-1; AID 651742; 5,600 tested, 14% active; cytotoxicity (signal decrease), % at 8.35 µM;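 active means mean signal decrease across replicates above about 35% based on untreated-well scatter, with enough replicates individually passing, limit read from the data; inconclusive means no rule stated though some were filed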;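 further: 0% = median of neutral control wells and 100% = median of positive control wells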
3T3 cytotox 2: cytotoxicity in mouse NIH/3T3 fibroblasts; NIH/3T3 viability, CellTiter-Glo ATP luminescence, 90 h; 5,600 tested, 56% active; AID 651744; inhibition, % at 24.9 µM; shares compounds with T cruzi growth-1;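 active means mean loss of cell viability signal at or above a set limit, and enough replicates individually reaching it; inconclusive means meets only the mean limit or only the replicate share; inactive means meets neither condition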;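 further: 0% = median of neutral control wells and 100% = median of positive control wells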
* hit, by the source's call; ? = inconclusive; · = no result shown.

SMILES | KDM4C inh | IDH1 R132H inh | T cruzi growth-1 | Pf Dd2 inh | T cruzi growth-2 | T cruzi growth-3 | 3T3 cytotox | 3T3 cytotox 2
CCCC#Cc1ccc([C@H]2[C@@H](CO)N3CCCCN(Cc4ccncc4)C[C@@H]23)cc1 | 1 | · | 115* | -8 | 101* | 28 | ? | 71*
COc1ccc(S(=O)(=O)Nc2ccc3c(c2)C(=O)N([C@@H](C)CO)C[C@H](C)[C@@H](CN(C)C(=O)Nc2ccccc2)OCCCC[C@H](C)O3)cc1 | 1 | · | 10 | -51 | · | · | · | ·
C[C@H]1CN([C@@H](C)CO)C(=O)c2c(c3ccccc3n2C)-c2ccccc2CO[C@@H]1CN(C)C(=O)c1ccccc1 | -2 | · | -22 | -56 | · | · | · | ·
COc1ccccc1C#Cc1ccc2c(c1)O[C@@H](CN(C)Cc1cccnc1)[C@@H](C)CN([C@H](C)CO)S2(=O)=O | -1 | · | · | -70 | · | · | · | ·
C[C@@H]1CN([C@H](C)CO)C(=O)c2cc(C#Cc3ccccc3)cnc2O[C@@H]1CN(C)C(=O)c1ccccc1F | 0 | · | -97 | -59 | · | · | · | ·
Cc1ccc(Cl)cc1NC(=O)Cn1cnc2ccccc2c1=O | · | 0 | · | · | · | · | · | ·
O=C(Nc1cccc(F)c1)N1CCCCN2[C@H](C1)[C@H](c1ccc(C#CC3CC3)cc1)[C@@H]2CO | -1 | · | 118* | -6 | 110* | 87 | 10 | 11
Cc1cccc(-c2ccc([C@H]3[C@@H](CO)N4CCCCN(C(=O)NC(C)C)C[C@H]34)cc2)c1 | -2 | · | 109* | -7 | 108* | 84 | -15 | 105*
C[C@H](CO)N1C[C@H](C)[C@H](CN(C)C(=O)Nc2ccccc2)Oc2c(NC(=O)CCCCCC(=O)Nc3ccccc3N)cccc2C1=O | -1 | 0 | · | -58 | · | · | · | ·
C[C@@H]1CCCCO[C@@H](CN(C)S(=O)(=O)c2ccc(Cl)cc2)[C@H](C)CN([C@H](C)CO)C(=O)c2cc(NC(=O)C3CCCCC3)ccc2O1 | 0 | · | 108* | -86* | 111* | 113* | -6 | -9
CCN(CC)CCSc1nnc2c3cc(C)ccc3n(C)c2n1 | · | 0 | · | · | · | · | · | ·
C[C@@H]1CN([C@@H](C)CO)S(=O)(=O)c2ccc(C#CC3CC3)cc2O[C@@H]1CN(C)C(=O)C1CCCCC1 | -1 | · | 100* | -16 | 105* | 88 | 14 | 20
CSc1cccc(N2C(=S)NC3c4ccccc4OC24CCCC34)c1 (configuration not stated) | · | 0 | · | · | · | · | · | ·
CCCNC(=O)N1[C@@H](CO)[C@H](c2ccccc2)[C@@H]1CNC(=O)c1ccccc1 | -2 | · | ? | -1 | 23 | -15 | 0 | -4
N#Cc1c(NC(=O)CCN2C(=O)c3ccccc3C2=O)sc2c1CCCC2 | · | 0 | · | · | · | · | · | ·
C[C@@H]1CN([C@@H](C)CO)S(=O)(=O)c2ccc(-c3cccnc3)cc2O[C@@H]1CN(C)Cc1cccnc1 | 0 | · | 63 | -3 | · | · | · | ·
CC(C)NC(=O)N1CCCCN2[C@H](CO)[C@H](c3ccc(C#Cc4ccccc4F)cc3)[C@H]2C1 | -2 | · | 109* | -33 | 104* | 107* | 31 | 103*
COc1ccccc1-c1ccc2n(c1=O)C[C@H]1[C@H](CO)[C@@H](C(=O)Nc3nccs3)N(CC3CC3)[C@@H]21 | 3 | · | ? | -1 | -1 | -28 | 3 | 11
C[C@@H]1CCCCO[C@H](CN(C)Cc2ccc(C(F)(F)F)cc2)[C@H](C)CN([C@@H](C)CO)C(=O)c2cc(NS(=O)(=O)c3cccs3)ccc2O1 | -2 | 1 | 113* | -44 | 97* | 104* | 18 | 103*
O=C(COc1ccc(C(=O)Nc2ccc(F)cc2)cc1)Nc1cc(Cl)cc(Cl)c1 | · | 0 | · | · | · | · | · | ·
COC(=O)c1cc(NC(=O)CN(c2cc(C)cc(C)c2)S(C)(=O)=O)ccc1Cl | · | 1 | · | · | · | · | · | ·
O=C(C1CC1)N1CCCCN2[C@@H](CO)[C@@H](c3ccc(C#CC4CCCC4)cc3)[C@@H]2C1 | 0 | · | 45 | -15 | · | · | · | ·
CN1c2ccc(-c3ccccc3F)cc2[C@@H]2[C@@H](CCN2C(=O)c2cccc(F)c2)[C@@H]1CO | -5 | · | 76 | -48 | · | · | · | ·
C=C1C(=O)O[C@@H]2C3=C(C)CC[C@]34O[C@@H](C[C@@H]4C)[C@H]12 | · | 1 | · | · | · | · | · | ·
COc1ccc(NC(=O)Nc2cccc3c2O[C@H](CN(C)C(=O)Nc2ccc4c(c2)OCO4)[C@@H](C)CN([C@@H](C)CO)C3=O)cc1 | 4 | · | 32 | -11 | · | · | · | ·
SMILES | KDM4C inh | IDH1 R132H inh | T cruzi growth-1 | Pf Dd2 inh | T cruzi growth-2 | T cruzi growth-3 | 3T3 cytotox | 3T3 cytotox 2
COC(=O)c1ccccc1NC(=O)c1cccc(NC(=O)COc2cc(C)c(Cl)c(C)c2)c1C | · | 0 | · | · | · | · | · | ·
C[C@H](CO)N1C[C@H](C)[C@H](CN(C)C(=O)Nc2ccc(F)cc2)Oc2c(NC(=O)c3ccc(-c4nccs4)cc3)cccc2C1=O | -1 | · | · | · | · | · | · | ·
Cc1nn(C)c(C)c1CNC(=O)c1cc(-c2ccccc2Cl)nc2c(C)cccc12 | · | 0 | · | · | · | · | · | ·
C/C=C/c1ccc([C@H]2[C@@H](CO)N3CCCCN(C(=O)C4CCCC4)C[C@@H]23)cc1 | 1 | · | 107* | -10 | 108* | 86 | 1 | 5
COc1ccc(C#Cc2ccc([C@@H]3[C@@H](CO)N4CCCCN(C(=O)Nc5ccc(F)cc5)C[C@@H]34)cc2)cc1 | -1 | · | 112* | -29 | 102* | 106* | 4 | 104*
COc1ccc(NC(=O)N(C)C[C@@H]2Oc3cc(-c4ccc(C)cc4)ccc3S(=O)(=O)N([C@@H](C)CO)C[C@H]2C)cc1 | 0 | 5 | 97* | -93* | 104* | 55 | -2 | 23
CN(C)C(=O)c1ccc(-c2ccc3c(c2)[C@@H]2[C@@H](CCN2C(=O)C2CCOCC2)[C@@H](CO)N3C)cc1 | 2 | · | 102* | 1 | 107* | 55 | -7 | 11
CN(C)CC(=O)N1[C@@H](C#N)[C@@H](c2ccc(C#CC3CC3)cc2)[C@@H]1CO | 1 | · | 89 | -26 | · | · | · | ·
Cc1ccc(S(=O)(=O)N(C)C[C@@H]2Oc3ncc(C#Cc4ccc(F)cc4)cc3C(=O)N([C@H](C)CO)C[C@@H]2C)cc1 | -3 | 0 | -9 | -47 | · | · | · | ·
N#Cc1ccccc1CSc1nnc(-c2ccccc2)n1-c1ccccc1 | · | 0 | · | · | · | · | · | ·

Bioassay records as filed in PubChem.
